Assays:
[1] = Antioxidant activity assessed as inhibition of ABTS radical cation generation at 1 mg/ml by colorimetric method relative to control; type: physicochemical
How it was run: (§1)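 ABTS radical cation solution read at 734 nm. Test samples were added as a 1 mg/ml solution in MeOH/buffer (1:1 v/v); ascorbic acid (2 mM solution) and curcumin (1 mg/ml) were the standards. % inhibition = (Acontrol − Atest)/Acontrol × 100. Blank was solvent without ABTS.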

[2] = Cytotoxicity against mouse EAC cells assessed as dead cells at 25 uM after 24 hrs by trypan blue dye exclusion method relative to control; type: functional, Ehrlich
How it was run: (§2)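 EAC cells came from ascitic fluid of female Swiss albino mice 7-8 days after inoculation and were washed in HEPES-buffered Hanks' salt solution. They were preincubated 24 h in RPMI 1640 with 10% fetal calf serum at 2 × 10⁵ cells/ml, 37 °C, 5% CO₂. Cells were then exposed to drug for 24 h, PBS-washed and counted by trypan blue exclusion. Survival = viable T/C × 100; triplicate mean.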

[3] = Cytotoxicity against mouse EAC cells assessed as dead cells at 50 uM after 24 hrs by trypan blue dye exclusion method relative to control; type: functional, Ehrlich; how it was run: as §2
[4] = Cytotoxicity against mouse EAC cells assessed as dead cells at 100 uM after 24 hrs by trypan blue dye exclusion method relative to control; type: functional, Ehrlich; how it was run: as §2
[5] = Antitumor activity against mouse EAC cells allografted in Swiss albino mouse assessed as tumor growth inhibition at 75 mg/kg, po administered for 21 days measured 21 day post dose relative to control; type: functional; details: Ehrlich, 504 h, read-out: TGI
How it was run: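 EAC was kept by i.p. passage in female Swiss albino mice. Washed ascitic cells (5 × 10⁵ viable per 0.1 ml saline) were injected s.c. At 50–100 mm³, mice were split into groups of 10 and given compound 75 mg/kg orally in CMC for 21 consecutive days; controls got saline 5 ml/kg. Tumor size was read at day 0 and day 21. Inhibition was derived from ΔT/ΔC × 100.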

[6] = Antioxidant activity assessed as inhibition of ABTS radical cation generation at 2 mM by colorimetric method relative to control; type: physicochemical; details: 2000 µM; how it was run: as §1

SMILES: COc1ccc(/C=C/C2=NN(C(N)=S)C(c3ccc(OC)cc3)C2)cc1 (stereo not given)
- inhibition (INH) [1]: 84.52%
- Activity [2]: 28.7%
- Activity [3]: 57.5%
- Activity [4]: 98%
- inhibition in vivo at 75 mg/kg [5]: 76%

SMILES: COc1ccc(/C=C/C2=NN(c3nc(-c4ccccc4)cs3)C(c3ccc(OC)cc3)C2)cc1 (stereo not given)
- inhibition (INH) [1]: 76%
- Activity [2]: 30.4%
- Activity [3]: 61.6%
- Activity [4]: 98.3%
- inhibition in vivo at 75 mg/kg [5]: 65%

SMILES: CCN1C/C(=C\c2ccc(OC)cc2)C2=NN(C(N)=S)C(c3ccc(OC)cc3)C2C1 (stereo not given)
- inhibition (INH) [1]: 88.17%
- Activity [2]: 31.7%
- Activity [3]: 66.5%
- Activity [4]: 99%
- inhibition in vivo at 75 mg/kg [5]: 77%

SMILES: COc1ccc(/C=C2\CCC3C2=NN(c2nc(-c4ccc(Cl)cc4)cs2)C3c2ccc(OC)cc2)cc1 (stereo not given)
- inhibition (INH) [1]: 27.47%
- Activity [2]: 25%
- Activity [3]: 47.1%
- Activity [4]: 93.5%

SMILES: COc1ccc(/C=C2\CN(C)CC3C2=NN(c2nc(-c4ccc(Cl)cc4)cs2)C3c2ccc(OC)cc2)cc1 (stereo not given)
- inhibition (INH) [1]: 69.56%
- Activity [2]: 29.2%
- Activity [3]: 58%
- Activity [4]: 97.9%
- inhibition in vivo at 75 mg/kg [5]: 70%

SMILES: CCN1C/C(=C\c2ccc(OC)cc2)C2=NN(c3nc(-c4ccccc4)cs3)C(c3ccc(OC)cc3)C2C1 (stereo not given)
- inhibition (INH) [1]: 60.52%
- Activity [2]: 27.8%
- Activity [3]: 50.2%
- Activity [4]: 95.4%

SMILES: CCN1C/C(=C\c2ccc(OC)cc2)C2=NN(c3nc(-c4ccc(Cl)cc4)cs3)C(c3ccc(OC)cc3)C2C1 (stereo not given)
- inhibition (INH) [1]: 82.6%
- Activity [2]: 98.3%
- Activity [3]: 100%
- Activity [4]: 100%
- inhibition in vivo at 75 mg/kg [5]: 82%

SMILES: COc1ccc(/C=C2\CCCC3C2=NN(C2=NC(=O)/C(=C/c4ccc(Cl)cc4)S2)C3c2ccc(OC)cc2)cc1 (stereo not given)
- inhibition (INH) [1]: 25.73%
- Activity [2]: 23.8%
- Activity [3]: 46%
- Activity [4]: 84%

SMILES: COc1ccc(/C=C2\CCCC3C2=NN(C2=NC(=O)/C(=C/c4ccc(Br)cc4)S2)C3c2ccc(OC)cc2)cc1 (stereo not given)
- inhibition (INH) [1]: 5.21%
- Activity [2]: 22%
- Activity [3]: 43.8%
- Activity [4]: 81.6%

SMILES: COc1ccc(/C=C2\CCCC3C2=NN(C2=NC(=O)/C(=C/c4ccc(OC)c(OC)c4)S2)C3c2ccc(OC)cc2)cc1 (stereo not given)
- inhibition (INH) [1]: 19.13%
- Activity [2]: 20.4%
- Activity [3]: 40%
- Activity [4]: 75.8%

SMILES: N#Cc1c(N)nc2c(c1-c1ccc(O)cc1)CCC/C2=C\c1ccc(O)cc1
- inhibition (INH) [1]: 8.69%
- Activity [2]: 21.7%
- Activity [3]: 43.4%
- Activity [4]: 81%

SMILES: COc1cc(/C=C2\CCCc3c2nc(N)c(C#N)c3-c2ccc(O)c(OC)c2)ccc1O
- inhibition (INH) [1]: 46.6%
- Activity [2]: 60.2%
- Activity [3]: 84%
- Activity [4]: 99.7%
- inhibition in vivo at 75 mg/kg [5]: 80%

SMILES: COc1ccc(/C=C2\CCCc3c2nc(N)c(C#N)c3-c2ccc(OC)c(OC)c2)cc1OC
- inhibition (INH) [1]: 9.73%
- Activity [2]: 24.9%
- Activity [3]: 45.1%
- Activity [4]: 84.2%

SMILES: O=C1O[C@H]([C@@H](O)CO)C(O)=C1O [ASCORBIC ACID]
- inhibition (INH) [6]: 88.34%

SMILES: COc1cc(/C=C/C(=O)CC(=O)/C=C/c2ccc(O)c(OC)c2)ccc1O [CURCUMIN]
- inhibition (INH) [1]: 86.6%

Source: ChEMBL document CHEMBL3612035, “Synthesis and biological evaluation of new curcumin analogues as antioxidant and antitumor agents: molecular modeling study” (Eur J Med Chem, 2015)
